The target in series [1] is T1, Ms sGC-NT13 (Manduca sexta, UniProt O77106). The experiment in a line: CO titration monitoring the CO-bound Soret band. It is filed as binding. As to conditions: for Kd^CO/Kd^CO′ cooperativity factor: ratio of CO dissociation constants without and with compound. The essentials: (§1)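 CO titrations were run at room temperature in 50 mM potassium phosphate pH 7.4, 100 mM KCl, 5% glycerol, at several YC-1 concentrations (0–50 μM). NT21 used a 10 cm cuvette with 0.1 μM protein; NT13 used a 1 cm cuvette with 1 μM protein. A four-state cooperative model was globally fit to normalized absorbance changes at 423 and 433 nm, giving Ka^CO, Ka^YC-1 and Kint. Kd^CO′ is the inverse of Ka^CO·Kint.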

The target of series [2] is T2, Ms sGC-NT21 (Manduca sexta, UniProt O77106). The experiment in a line: CO titration monitoring the CO-bound Soret band. It is filed as binding. Particulars: for Kd^CO/Kd^CO′ cooperativity factor: ratio of CO dissociation constants without and with compound. An outline of the steps: as §1
In series [3] the target is T1, Ms sGC-NT13. In kind it is binding.
The target of series [4] is T2, Ms sGC-NT21. In kind it is binding. As to conditions: for Kint (CO) cooperativity factor: from global fitting.
In the next series the target is Ms sGC-NT13-CO (Manduca sexta, UniProt O77106). The experiment in a line: Soret band shift titration of CO-saturated protein. In kind it is binding.
The target of a further series is Ms sGC-NT21-CO (Manduca sexta, UniProt O77106). The experiment in a line: Soret band shift titration of CO-saturated protein. It is filed as binding.
Another series deals with Ms sGC-NT (Manduca sexta, UniProt O77106). The experiment in a line: Stimulator binding to Ms sGC-NT constructs, summary over constructs and methods. As to conditions: for Effect of α1 H-NOX removal on stimulator binding (Ms sGC-NT21 vs Ms sGC-NT13): unliganded proteins.
The subject of series [5] is pre-constricted aortic rings. Particulars: read-out: EC50 to stimulate sGC in pre-constricted aortic rings; cited from earlier work.
A further series addresses T3, Ms sGC β1(1–380) (Manduca sexta, UniProt O77106).
T3 sequence (O77106 1-380): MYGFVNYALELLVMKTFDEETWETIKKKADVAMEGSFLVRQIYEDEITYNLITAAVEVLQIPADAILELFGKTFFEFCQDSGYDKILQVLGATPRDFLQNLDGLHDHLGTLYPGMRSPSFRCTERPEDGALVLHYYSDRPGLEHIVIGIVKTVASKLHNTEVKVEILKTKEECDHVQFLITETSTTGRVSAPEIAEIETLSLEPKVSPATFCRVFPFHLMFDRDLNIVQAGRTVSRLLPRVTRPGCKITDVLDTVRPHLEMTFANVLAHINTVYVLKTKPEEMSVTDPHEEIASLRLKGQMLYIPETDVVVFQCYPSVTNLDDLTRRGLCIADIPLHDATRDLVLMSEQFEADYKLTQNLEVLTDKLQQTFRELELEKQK
The experiment in a line: CO titration monitoring the CO-bound Soret band. As to conditions: for Kd: read-out: Kd^CO. It is filed as binding. An outline of the steps: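 Ms β1(1–380) was expressed in E. coli Rosetta pLysS with 25 μM δ-aminolevulinic acid. It was purified by anion exchange, Ni-NTA (EDTA elution) and S200 gel filtration, where it ran as a monomer, then prepared in Ar-purged buffer with excess dithionite. CO from a saturated solution was titrated into a septum-capped 10 cm cuvette, the CO-bound Soret band was followed, and data were fit to a single-site saturation model.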

The target in the next series is T4, Bt sGC β1(1–197) (Bos taurus, UniProt P16068).
T4 sequence (P16068 1-197): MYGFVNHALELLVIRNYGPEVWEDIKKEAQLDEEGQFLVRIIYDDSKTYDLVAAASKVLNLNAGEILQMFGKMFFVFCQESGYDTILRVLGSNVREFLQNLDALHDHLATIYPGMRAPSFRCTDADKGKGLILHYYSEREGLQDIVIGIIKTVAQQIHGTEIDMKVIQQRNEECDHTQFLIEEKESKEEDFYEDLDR
The experiment in a line: CO titration monitoring the CO-bound Soret band. It is filed as binding, Bos taurus (bovine). The essentials: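 Bovine β1 H-NOX construct was expressed in E. coli BL21(DE3)pRIPL with δ-aminolevulinic acid and ferric citrate. It was purified by Q-FF, S75 and second Q-FF chromatography and prepared in Ar-purged buffer with excess dithionite. CO from a saturated solution was titrated by gas-tight syringe into the septum-capped cuvette while the CO-bound Soret band was followed. Data were fit to a single-site saturation model.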

The target in the next series is T5, Bt sGC β1(1–359) (Bos taurus, UniProt P16068).
T5 sequence (P16068 1-359): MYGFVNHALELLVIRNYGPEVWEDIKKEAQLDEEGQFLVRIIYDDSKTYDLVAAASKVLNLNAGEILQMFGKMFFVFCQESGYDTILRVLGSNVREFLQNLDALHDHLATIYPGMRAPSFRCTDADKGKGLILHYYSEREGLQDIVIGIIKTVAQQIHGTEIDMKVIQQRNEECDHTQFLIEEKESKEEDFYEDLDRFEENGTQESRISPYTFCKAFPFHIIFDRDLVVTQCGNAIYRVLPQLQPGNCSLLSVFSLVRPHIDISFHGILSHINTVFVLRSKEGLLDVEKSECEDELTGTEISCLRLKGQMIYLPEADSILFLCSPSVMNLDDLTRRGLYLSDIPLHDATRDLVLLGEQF
The experiment in a line: CO titration monitoring the CO-bound Soret band. Particulars: read-out: Kd^CO; no stimulator; 1 μM protein. It is filed as binding, Bos taurus (bovine). The essentials:
(§2)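 CO from a saturated solution was added by gas-tight syringe to protein in septum-capped 1 or 10 cm cuvettes. The appearance of the CO-bound Soret absorption band was followed, and data were fit to a single-site saturation ligand-binding model.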

The target of series [6] is heterodimeric sGC proteins. The experiment in a line: CO binding to heterodimeric sGC proteins, summary over constructs. Set-up: species or system Manduca sexta. As to conditions: read-out: Kd^CO, range over heterodimeric proteins; absence of YC-1. The essentials:
as §2

The target in series [7] is Bt sGC (full length). As to conditions: read-out: Kd^CO, no stimulator, cited from earlier work.
A further series concerns the target Hs sGC (full length). As to conditions: read-out: Kd^CO; no stimulator; ref 77; cited from earlier work.
A further series has as its target Ms sGC-NT2. As to conditions: read-out: Kd^CO, no stimulator, cited from earlier work.
Another series deals with Ms sGC-NT19. Particulars: read-out: Kd^CO; no stimulator; ref 43; cited from earlier work.
A further series deals with T6, Ms sGC α1 PAS (Manduca sexta, UniProt O77105).
T6 sequence (O77105 279-404): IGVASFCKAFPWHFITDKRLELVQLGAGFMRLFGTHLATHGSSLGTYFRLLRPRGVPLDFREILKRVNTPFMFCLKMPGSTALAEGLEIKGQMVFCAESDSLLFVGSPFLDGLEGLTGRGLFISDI
The experiment in a line: Fluorescence anisotropy of YC-1. It is filed as binding. Background: In fluorescence polarisation assays a small probe gives low polarisation when free and higher when bound to something large.

The next series relates to β1 PAS domain. The experiment in a line: Fluorescence anisotropy of YC-1. It is filed as binding, Manduca sexta. As to conditions: 2 μM YC-1, 20 °C; likely non-specific.
For a further series, the system named is lysozyme. The experiment in a line: Fluorescence anisotropy of YC-1. In kind it is binding. Particulars: 2 μM YC-1, 20 °C.
Another series deals with Ms sGC β1 (1–380). The experiment in a line: Soret band shift on YC-1 addition. It is filed as binding, Manduca sexta. Particulars: CO-saturated protein.
The target in series [8] is Bt sGC (full length). As to conditions: read-out: Kd^YC-1′, +CO; measured in the presence of GTP; cited from earlier work.
The next series has as its system sGC. Particulars: cited from earlier work.

Results on 3 molecules are retold here after paper PMC3914721 (Biochemistry, 2013).

Values joined by “and” are separate entries in the source; they are usually repeats but may differ in a detail not shown here. Equal entries are not always repeated. Where two headings read alike, the source gives them in different places. A value given as a limit tells only on which side of the number the result lay.

The term Kd denotes the equilibrium constant for the complex coming apart. The term EC50 denotes the concentration that produces a half-maximal response. For `Nc1nc(-c2nn(Cc3ccccc3F)c3ncccc23)ncc1C1CC1` [BAY 41–2272], the “Kd^CO/Kd^CO′ cooperativity factor” value at Ms sGC-NT13 [1] was 212 ± 23; on Ms sGC-NT21 [2], 31 ± 5. The Kd is 17000 ± 3000 nM on Ms sGC-NT13 [3] (Kd^BAY, −NO/CO, estimated assuming linked equilibria: (Kd^CO/Kd^CO′) Kd^BAY′); 30 ± 10 nM on Ms sGC-NT21 [4]; 80 ± 10 nM at Ms sGC-NT13-CO; 90 ± 20 nM on Ms sGC-NT21-CO. The “Kint (CO) cooperativity factor” value at Ms sGC-NT21 [4] is 58 ± 7. Also, the “Effect of α1 H-NOX removal on stimulator binding (Ms sGC-NT21 vs Ms sGC-NT13)” value on Ms sGC-NT is reported as ~ 9 fold. Besides, the EC50 in series [5] is 300 nM. For the same molecule, in “Aqueous solubility”, the “Solubility in aqueous buffer” value was “poor solubility”.

Regarding `[C-]#[O+]` [CO], the Kd was 53000 ± 4000 nM at Ms sGC-NT13 [1] (read-out: Kd^CO, no stimulator, 1 μM protein); 2200 ± 200 nM on Ms sGC-NT21 [2] (read-out: Kd^CO, no stimulator, 10 cm cuvette, 0.1 μM protein); ~200 nM on Ms sGC β1(1–380) (absence of the alpha chain); ~200 nM and 200 nM at Ms sGC β1(1–380) (no stimulator, 10 cm cuvette, 0.1 μM protein); 1600 ± 200 nM at Bt sGC β1(1–197) (read-out: Kd^CO, no stimulator, 1 cm cuvette, 0.5 μM protein); 15000 ± 4000 nM on Bt sGC β1(1–359). For the same molecule, the Kd was 50000 to 100000 nM and 50000 to 90000 nM in [6]; 127000 nM on Bt sGC (full length) [7] (ref 51); 97000 nM on Bt sGC (full length) [7] (ref 76); 260000 nM at Hs sGC (full length); 77000 ± 7000 nM on Ms sGC-NT2 (ref 33); 90000 ± 9000 nM at Ms sGC-NT2 (ref 43). Also, the Kd at Ms sGC-NT19 is 50000 ± 3000 nM. Moreover, the “Fold tighter CO binding than Ms sGC proteins containing the α1 H-NOX domain” value on Ms sGC-NT21 [2] (removal of the α1 H-NOX domain) is 20–40 fold and 24 fold. In addition, the “Fold enhancement of CO binding on complete removal of the α1 chain” value at Ms sGC β1(1–380) (vs heterodimeric Ms sGC) is reported as 265 fold. The “Fold less tight CO binding than Ms sGC β1(1–380)” value on Bt sGC β1(1–197) is ~ 8 fold.

Turning to `OCc1ccc(-c2nn(Cc3ccccc3)c3ccccc23)o1` [YC-1], the figures for the “Kd^CO/Kd^CO′ cooperativity factor” value on Ms sGC-NT13 [1] and on Ms sGC-NT21 [2] were 19 ± 3 and 11 ± 1, respectively. The “Tightening of the CO dissociation constant upon YC-1 binding” value at Ms sGC-NT21 [2] (50 μM YC-1) is listed as 10 fold. For the same molecule, the “Kint, cooperativity in CO binding” value on Ms sGC β1(1–380) (any of the constructs missing the α1 chain) is on record as ~ 1. Further, the “Kint (CO) cooperativity factor” value was 19 and 19 ± 2 at Ms sGC-NT13 [3] (from global fitting); 14 and 13.8 ± 0.3 at Ms sGC-NT21 [4]. Further, the Kd on Ms sGC-NT13-CO is 800 ± 100 nM; on Ms sGC-NT21-CO, 600 ± 100 nM; at Ms sGC α1 PAS it was > 100000 nM; at Ms sGC-NT (Kd, CO complexes (presence of CO), over constructs, Ms sGC-NT13 and Ms sGC-NT21), 600 to 1100 nM and ~1000 nM; at Bt sGC (full length) [8], ~8000 nM. The “Binding of YC-1 by fluorescence anisotropy” value in the series with β1 PAS domain is “weak signal”; with lysozyme it was “not for lysozyme”. Moreover, the “Effect of α1 H-NOX removal on stimulator binding (Ms sGC-NT21 vs Ms sGC-NT13)” value on Ms sGC-NT is on record as ~ 2 fold. Further, the “Shift in Soret band maxima upon YC-1 binding” value in the series on Ms sGC β1 (1–380) is listed as “not observed”. The “Stimulation of sGC” value in the series with sGC (in the absence of NO) was “two- to four-fold”. In addition, the “Activation of sGC” value in the series on sGC (synergistically with CO or NO) is “several hundred fold”. The “Solubility in aqueous buffer” value in “Aqueous solubility” is “poor solubility”.
